Test results taken from PMC4576993 (Leukemia, 2011).
“And” between values parts separate entries of the source, which are not always exact repeats. Equal entries are not always repeated. “Also recorded” adds a separate entry of the source.

Assays:
[1] = tested on: relapsed or refractory leukemia; test: Clinical response; type: in vivo, human
Summary of the method: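 Dosing was a ~10 min IV infusion, either weekly (days 1, 8, 15; 18–90 mg/m2) or twice weekly (days 1, 4, 8, 11; 9–50 mg/m2), in 28-day cycles, up to 4(+2) cycles. Marrow aspirate or biopsy and peripheral blood were taken at each cycle end (~day 28). Response followed IWG criteria: MLFS was marrow blasts <5%; CR added no circulating blasts, no extramedullary disease, neutrophils >1×10^9/l and platelets ≥100×109/l; CRp was CR with incomplete platelet recovery.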

[2] = Renal excretion of vosaroxin and metabolites in urine, 24 h after first dose; type: in vivo, human; settings: 24 h after first dose, 18 and 27 mg/m^2 weekly, eight patients
bone marrow = settings: at its MTD, normal mouse model; cited from earlier work
[3] = non-clinical toxicology studies; no reference given; cited from earlier work
[4] = Plasma vosaroxin pharmacokinetics in patients; type: in vivo, human; settings: for half-life: T1/2, mean
P-glycoprotein = settings: cited from earlier work
MV4-11 AML cell line = settings: in vitro; cited from earlier work
[5] = patients with solid tumors, up to 75 mg/m^2/28-day cycle; cited from earlier work

## CN[C@H]1CN(c2ccc3c(=O)c(C(=O)O)cn(-c4nccs4)c3n2)C[C@@H]1OC [vosaroxin, (+)-1,4-dihydro-7-(trans-3-methoxy-4-methylamino-1-pyrrolidinyl)-4-oxo-1-(2-thiazolyl)-1,8-naphthyridine-3-carboxylic acid]
[1]; 16 patients
  Median time to morphologic leukemia-free state after first dose: 32.5 days
  Time to morphologic leukemia-free state after first dose, range: 21–51 days
[1]; 73 treated patients, both schedules
  Patients with response of CR or CRp: Five
[1]; both schedules
  Additional patients with morphologic leukemia-free state (beyond CR/CRp): 11 patients
[1]; five responding patients
  Duration of CR/CRp responses, range: 1.7–19.2 months
  Median duration of CR/CRp responses: 3.1 months
[1]; once weekly with ≥50 mg/m^2
  Patients achieving morphologic leukemia-free state: 12 patients
[1]; twice weekly with ≥30 mg/m^2
  Patients achieving morphologic leukemia-free state: 4 patients
[1]; weekly time above threshold
  Time plasma concentration >1 μmol/l in the other two patients with CR or CRp: 10 h and 16 h
[2]
  Average renal excretion of the total dose infused: 2.35%
Bone marrow
  Bone marrow ablation compared with cytarabine: ablated bone marrow more potently than cytarabine
[3]
  Primary adverse effects: myelosuppression and gastrointestinal toxicity
[4]; age overall and <65 versus ≥65 years
  Differences in clearance based on age, sex, body weight or body surface area: No significant differences in clearance
[4]; all patients
  Average total body clearance: 2 l/h/m^2
[4]; clearance compared weekly vs days 1, 4, 8 and 11
  Induction or inhibition of vosaroxin metabolism after repeated doses: No induction or inhibition of vosaroxin metabolism was evident
[4]; dose range 9–90 mg/m^2
  Plasma exposure (AUC) versus dose: dose proportional; also recorded: increased proportionally with an increase in dose
[4]; human, plasma, intravenous, 72 mg/m2
  AUC(0-t): 32.5 µg·h/mL
[4]; human, plasma, intravenous, 72 mg/m2, AUCinf, mean, weekly, Day 1, 72 mg/m^2, N 11, cycle 1
  AUC(0-inf): 39.5 µg·h/mL
[4]; human, plasma, intravenous, 72 mg/m2, CL, mean, weekly, Day 1, 72 mg/m^2, N 11, cycle 1
  clearance: 69.3 mL/min
[4]; human, plasma, intravenous, 72 mg/m2, MRT, mean, weekly, Day 1, 72 mg/m^2, N 11, cycle 1
  MRT: 33.9 h
[4]; human, plasma, intravenous, 72 mg/m2, Vss, mean, weekly, Day 1, 72 mg/m^2, N 11, cycle 1
  Vd: 130 L
[4]; human, plasma, intravenous, 72 mg/m^2
  Cmax: 1.92 µg/mL
[4]; human, plasma, intravenous, AUCinf, mean, twice weekly, Day 1, 9–50 mg/m^2, N 31, cycle 1
  AUC(0-inf): 14.2 µg·h/mL
[4]; human, plasma, intravenous, AUCinf, mean, twice weekly, Day 8, 9–50 mg/m^2, N 29, cycle 1
  AUC(0-inf): 15.6 µg·h/mL
[4]; human, plasma, intravenous, AUCinf, mean, twice weekly, Day 11, 9–50 mg/m^2, N 28, cycle 1
  AUC(0-inf): 16 µg·h/mL
[4]; human, plasma, intravenous, Average total body clearance, all patients
  clearance: 66.7 mL/min
[4]; human, plasma, intravenous, CL, mean, twice weekly, Day 1, 9–50 mg/m^2, N 31, cycle 1
  clearance: 72.8 mL/min
[4]; human, plasma, intravenous, CL, mean, twice weekly, Day 8, 9–50 mg/m^2, N 29, cycle 1
  clearance: 75.7 mL/min
[4]; human, plasma, intravenous, CL, mean, twice weekly, Day 11, 9–50 mg/m^2, N 28, cycle 1
  clearance: 75.3 mL/min
[4]; human, plasma, intravenous, CL, mean, weekly, Day 1, 18–90 mg/m^2, N 41, cycle 1
  clearance: 65.3 mL/min
[4]; human, plasma, intravenous, MRT, mean, twice weekly, Day 1, 9–50 mg/m^2, N 31, cycle 1
  MRT: 33.9 h
[4]; human, plasma, intravenous, MRT, mean, twice weekly, Day 8, 9–50 mg/m^2, N 29, cycle 1
  MRT: 28.6 h
[4]; human, plasma, intravenous, MRT, mean, twice weekly, Day 11, 9–50 mg/m^2, N 28, cycle 1
  MRT: 30.8 h
[4]; human, plasma, intravenous, twice weekly, Day 1, 9–50 mg/m^2, N 31, cycle 1
  half-life: 26.6 h
[4]; human, plasma, intravenous, twice weekly, Day 4, 9–50 mg/m^2, N 30, cycle 1
  half-life: 28.2 h
[4]; human, plasma, intravenous, Vss, mean, twice weekly, Day 1, 9–50 mg/m^2, N 31, cycle 1
  Vd: 142 L
[4]; human, plasma, intravenous, Vss, mean, twice weekly, Day 8, 9–50 mg/m^2, N 29, cycle 1
  Vd: 126 L
[4]; human, plasma, intravenous, Vss, mean, twice weekly, Day 11, 9–50 mg/m^2, N 28, cycle 1
  Vd: 136 L
[4]; twice-weekly schedule, repeated doses, n=28, P<0.05
  Drug accumulation (AUC72 ratio) day 11/day 1: 1.2
[4]; twice-weekly schedule, repeated doses, n=29, P<0.05
  Drug accumulation (AUC72 ratio) day 4/day 1: 1.2
P-glycoprotein
  Substrate for P-glycoprotein: not a substrate for P-glycoprotein
MV4-11 AML cell line
  Half-maximal (50%) inhibitory concentration (IC50): 0.0401 mg/L
  IC90: 1 µM
[5]
  Primary DLT: myelosuppression
